The text below walks through data of ChEMBL document CHEMBL4043093, “2-Oxo-3, 4-dihydropyrimido[4, 5-d]pyrimidinyl derivatives as new irreversible pan fibroblast growth factor receptor (FGFR) inhibitors” (Eur J Med Chem, 2017).

The target of experiment [1] is Receptor-type tyrosine-protein kinase FLT3 (Homo sapiens) (UniProt P36888). Nature of the experiment: Inhibition of wild-type human partial length autoinhibited FLT3 (H564 to Y969 residues) expressed in HEK293 cells assessed as residual activity at 1000 nM after 30 mins by Kinomescan method relative to control. Type of experiment: cell-based.
The target of experiment [2] is Angiopoietin-1 receptor (Homo sapiens) (UniProt Q02763). Nature of the experiment: Inhibition of wild-type human partial length TIE2 (N804 to T1112 residues) expressed in Escherichia coli BL21 assessed as residual activity at 1000 nM after 30 mins by Kinomescan method relative to control.
Chain of Angiopoietin-1 receptor (Homo sapiens) (Q02763 whole entry, the tested form may be a part): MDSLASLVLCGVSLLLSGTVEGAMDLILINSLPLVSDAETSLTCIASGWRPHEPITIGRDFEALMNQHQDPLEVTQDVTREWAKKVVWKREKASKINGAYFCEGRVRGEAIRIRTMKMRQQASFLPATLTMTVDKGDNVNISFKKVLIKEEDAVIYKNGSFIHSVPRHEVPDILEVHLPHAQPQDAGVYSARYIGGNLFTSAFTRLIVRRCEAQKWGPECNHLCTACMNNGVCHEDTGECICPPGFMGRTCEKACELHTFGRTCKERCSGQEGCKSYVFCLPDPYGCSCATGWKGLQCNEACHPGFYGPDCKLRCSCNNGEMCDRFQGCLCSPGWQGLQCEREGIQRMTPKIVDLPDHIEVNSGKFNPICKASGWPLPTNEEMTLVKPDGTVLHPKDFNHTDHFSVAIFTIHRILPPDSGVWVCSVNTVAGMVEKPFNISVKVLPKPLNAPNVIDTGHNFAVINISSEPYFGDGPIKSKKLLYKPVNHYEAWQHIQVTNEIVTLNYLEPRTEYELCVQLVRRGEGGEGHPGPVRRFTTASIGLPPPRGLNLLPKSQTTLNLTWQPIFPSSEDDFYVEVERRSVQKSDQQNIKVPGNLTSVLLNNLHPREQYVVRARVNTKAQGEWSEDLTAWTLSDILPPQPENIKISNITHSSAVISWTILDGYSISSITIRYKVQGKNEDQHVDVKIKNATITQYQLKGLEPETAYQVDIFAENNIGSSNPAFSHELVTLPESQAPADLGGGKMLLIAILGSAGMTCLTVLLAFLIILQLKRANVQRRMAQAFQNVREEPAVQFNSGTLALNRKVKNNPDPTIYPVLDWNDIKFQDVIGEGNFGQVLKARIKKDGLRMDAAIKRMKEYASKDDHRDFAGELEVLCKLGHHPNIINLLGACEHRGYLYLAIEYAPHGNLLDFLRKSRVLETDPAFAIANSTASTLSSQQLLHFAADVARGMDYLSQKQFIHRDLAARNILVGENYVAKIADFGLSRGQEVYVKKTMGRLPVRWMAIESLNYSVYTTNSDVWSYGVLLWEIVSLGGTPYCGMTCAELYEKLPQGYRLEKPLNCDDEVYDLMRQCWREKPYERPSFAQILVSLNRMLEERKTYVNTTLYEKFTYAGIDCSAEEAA
Experiment [3] deals with Rho-associated protein kinase 1 (Homo sapiens) (UniProt Q13464). Nature of the experiment: Inhibition of wild-type human partial length ROCK1 (M1 to R415 residues) expressed in HEK293 cells assessed as residual activity at 1000 nM after 30 mins by Kinomescan method relative to control. Type of experiment: cell-based.
The target of experiment [4] is CDK4/Cyclin D3 (Homo sapiens) (UniProt P11802+P30281). Nature of the experiment: Inhibition of wild-type human full length CDK4/cyclinD3 (M1 to E303 residues) expressed in HEK293 cells assessed as residual activity at 1000 nM after 30 mins by Kinomescan method relative to control. Type of experiment: cell-based. In a few lines:
(§1)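 Single-point screen at a fixed 1 µM, run within a 456-kinase DiscoveRx KINOMEscan panel. Each kinase's read-out is Percent Control, i.e. signal relative to a control without compound. Hits were scored by a Percent Control < 35 cut-off, and an S(35) selectivity score was calculated across the non-mutant kinases.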

Experiment [5] deals with SRSF protein kinase 1 (Homo sapiens) (UniProt Q96SB4). Description: Inhibition of wild-type human full length SRPK1 (M1 to S655 residues) expressed in Escherichia coli BL21 assessed as residual activity at 1000 nM after 30 mins by Kinomescan method relative to control.
Chain of SRSF protein kinase 1 (Homo sapiens) (Q96SB4 whole entry, the tested form may be a part): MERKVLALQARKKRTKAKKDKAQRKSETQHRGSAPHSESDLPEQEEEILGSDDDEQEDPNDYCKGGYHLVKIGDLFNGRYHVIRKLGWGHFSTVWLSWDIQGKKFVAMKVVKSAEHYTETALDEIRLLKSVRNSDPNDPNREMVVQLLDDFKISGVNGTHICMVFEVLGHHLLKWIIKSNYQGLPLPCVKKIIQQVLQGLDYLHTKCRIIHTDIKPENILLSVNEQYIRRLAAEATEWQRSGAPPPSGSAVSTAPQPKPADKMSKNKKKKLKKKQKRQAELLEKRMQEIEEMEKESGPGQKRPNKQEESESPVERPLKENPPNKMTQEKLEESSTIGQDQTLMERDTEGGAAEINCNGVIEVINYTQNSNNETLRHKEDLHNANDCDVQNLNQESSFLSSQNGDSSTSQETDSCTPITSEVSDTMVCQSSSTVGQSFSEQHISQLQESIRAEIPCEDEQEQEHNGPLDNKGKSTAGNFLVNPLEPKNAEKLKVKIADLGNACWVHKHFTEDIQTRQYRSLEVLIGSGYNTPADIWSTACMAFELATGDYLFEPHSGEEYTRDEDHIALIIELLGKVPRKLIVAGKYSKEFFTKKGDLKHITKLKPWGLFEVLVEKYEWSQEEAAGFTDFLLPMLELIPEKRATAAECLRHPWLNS
Experiment [6] relates to Tyrosine-protein kinase ABL1 (Homo sapiens), P00519 [F317L]. Description: Inhibition of human phosphorylated ABL1 F317L mutant (S229 to K512 residues) expressed in HEK293 cells assessed as residual activity at 1000 nM after 30 mins by Kinomescan method relative to control. In kind it is cell-based. In a few lines:
as §1

The target of experiment [7] is Serine/threonine-protein kinase WNK2 (Homo sapiens) (UniProt Q9Y3S1). Description: Inhibition of wild-type human partial length WNK2 (V47 to D482 residues) expressed in HEK293 cells assessed as residual activity at 1000 nM after 30 mins by Kinomescan method relative to control. In kind it is cell-based.
The target of experiment [8] is Ribosomal protein S6 kinase alpha-1 (Homo sapiens) (UniProt Q15418). Nature of the experiment: Inhibition of wild-type human partial length N-terminal RSK1 Kinase domain 1 (M1 to E388 residues) expressed in Escherichia coli BL21 assessed as residual activity at 1000 nM after 30 mins by Kinomescan method relative to control.
Experiment [9] has as its target Serine/threonine-protein kinase PAK 4 (Homo sapiens) (UniProt O96013). Nature of the experiment: Inhibition of wild-type human partial length PAK4 (Q144 to R438 residues) expressed in Escherichia coli BL21 assessed as residual activity at 1000 nM after 30 mins by Kinomescan method relative to control.
Experiment [10] addresses Myosin light chain kinase family member 4 (Homo sapiens) (UniProt Q86YV6). Nature of the experiment: Inhibition of wild-type human partial length MYLK4 (V79 to S380 residues) expressed in Escherichia coli BL21 assessed as residual activity at 1000 nM after 30 mins by Kinomescan method relative to control.
The target in experiment [11] is Calcium/calmodulin-dependent protein kinase type II subunit delta (Homo sapiens) (UniProt Q13557). Description: Inhibition of wild-type human partial length CAMK2D (M1 to E329 residues) expressed in Escherichia coli BL21 assessed as residual activity at 1000 nM after 30 mins by Kinomescan method relative to control.
In experiment [12] the target is Tyrosine-protein kinase HCK (Homo sapiens) (UniProt P08631). Nature of the experiment: Inhibition of wild-type human full length HCK (M22 to P526 residues) expressed in Escherichia coli BL21 assessed as residual activity at 1000 nM after 30 mins by Kinomescan method relative to control. In a few lines:
(§2)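 Single-concentration screen at 1 µM across a 456-kinase KINOMEscan panel. The read-out is Percent Control for each kinase.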

In experiment [13] the target is Ephrin type-A receptor 7 (Homo sapiens) (UniProt Q15375). Description: Inhibition of wild-type human partial length EPHA7 (Y608 to S912 residues) expressed in Escherichia coli BL21 assessed as residual activity at 1000 nM after 30 mins by Kinomescan method relative to control.
Experiment [14] has as its target Mitogen-activated protein kinase 13 (Homo sapiens) (UniProt O15264). Description: Inhibition of wild-type human full length p38-delta (M1 to L365 residues) expressed in Escherichia coli BL21 assessed as residual activity at 1000 nM after 30 mins by Kinomescan method relative to control.
For experiment [15], the target named is Ribosomal protein S6 kinase alpha-2 (Homo sapiens) (UniProt Q15349). Description: Inhibition of wild-type human partial length C-terminal RSK2 kinase domain 2 (V402 to S715 residues) expressed in HEK293 cells assessed as residual activity at 1000 nM after 30 mins by Kinomescan method relative to control. In kind it is cell-based.
The target of experiment [16] is G protein-coupled receptor kinase 4 (Homo sapiens) (UniProt P32298). Description: Inhibition of wild-type human full length GRK4 (M1 to C578 residues) expressed in Escherichia coli BL21 assessed as residual activity at 1000 nM after 30 mins by Kinomescan method relative to control. In a few lines: as §2
Chain of G protein-coupled receptor kinase 4 (Homo sapiens) (P32298 whole entry, looked up, the tested form may be a part, canonical isoform): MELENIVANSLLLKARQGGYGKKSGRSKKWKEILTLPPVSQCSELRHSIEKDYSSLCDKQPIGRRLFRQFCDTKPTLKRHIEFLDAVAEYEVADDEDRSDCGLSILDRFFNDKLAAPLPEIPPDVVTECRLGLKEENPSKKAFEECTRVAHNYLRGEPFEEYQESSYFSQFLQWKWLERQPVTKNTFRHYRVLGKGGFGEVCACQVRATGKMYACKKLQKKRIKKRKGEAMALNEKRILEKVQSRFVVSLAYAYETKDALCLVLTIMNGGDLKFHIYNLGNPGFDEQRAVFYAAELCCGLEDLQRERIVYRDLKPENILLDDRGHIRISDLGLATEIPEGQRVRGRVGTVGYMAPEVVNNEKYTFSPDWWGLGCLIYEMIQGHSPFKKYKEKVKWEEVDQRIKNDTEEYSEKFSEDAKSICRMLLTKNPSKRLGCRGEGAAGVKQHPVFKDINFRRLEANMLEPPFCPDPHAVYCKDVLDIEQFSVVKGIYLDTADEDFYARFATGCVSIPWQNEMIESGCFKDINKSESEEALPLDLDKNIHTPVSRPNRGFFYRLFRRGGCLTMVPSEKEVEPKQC
The subject of experiment [17] is Phosphatidylinositol 4,5-bisphosphate 3-kinase catalytic subunit alpha isoform (Homo sapiens), P42336 [Q546K]. Description: Inhibition of human partial length PIK3CA Q546K mutant (R108 to N1068 residues) expressed in HEK293 cells assessed as residual activity at 1000 nM after 30 mins by Kinomescan method relative to control. In kind it is cell-based. In short, it runs like this:
as §1

Experiment [18] addresses Cyclin-dependent kinase-like 2 (Homo sapiens) (UniProt Q92772). Description: Inhibition of wild-type human partial length CDKL2 (M1 to D327 residues) expressed in Escherichia coli BL21 assessed as residual activity at 1000 nM after 30 mins by Kinomescan method relative to control.
The subject of experiment [19] is Phosphatidylinositol 4,5-bisphosphate 3-kinase catalytic subunit alpha isoform (Homo sapiens), P42336 [E545A]. Nature of the experiment: Inhibition of human partial length PIK3CA E545A mutant (R108 to N1068 residues) expressed in HEK293 cells assessed as residual activity at 1000 nM after 30 mins by Kinomescan method relative to control. Type of experiment: cell-based. In short, it runs like this: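 KINOMEscan binding panel of 456 kinases, with the test compound at a single concentration of 1 µM. Read-out is Percent Control.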

Experiment [20] deals with Phosphatidylinositol 3-kinase catalytic subunit type 3 (Homo sapiens) (UniProt Q8NEB9). Description: Inhibition of wild-type human partial length VPS34 (S282 to H879 residues) expressed in HEK293 cells assessed as residual activity at 1000 nM after 30 mins by Kinomescan method relative to control. Type of experiment: cell-based.
For experiment [21], the target named is Cytoplasmic tyrosine-protein kinase BMX (Homo sapiens) (UniProt P51813). Description: Inhibition of wild-type human full length BMX (M1 to H675 residues) expressed in Escherichia coli BL21 assessed as residual activity at 1000 nM after 30 mins by Kinomescan method relative to control. In a few lines: as §1

Chain of Serine/threonine-protein kinase PAK 4 (Homo sapiens) (O96013 whole entry, looked up, the tested form may be a part): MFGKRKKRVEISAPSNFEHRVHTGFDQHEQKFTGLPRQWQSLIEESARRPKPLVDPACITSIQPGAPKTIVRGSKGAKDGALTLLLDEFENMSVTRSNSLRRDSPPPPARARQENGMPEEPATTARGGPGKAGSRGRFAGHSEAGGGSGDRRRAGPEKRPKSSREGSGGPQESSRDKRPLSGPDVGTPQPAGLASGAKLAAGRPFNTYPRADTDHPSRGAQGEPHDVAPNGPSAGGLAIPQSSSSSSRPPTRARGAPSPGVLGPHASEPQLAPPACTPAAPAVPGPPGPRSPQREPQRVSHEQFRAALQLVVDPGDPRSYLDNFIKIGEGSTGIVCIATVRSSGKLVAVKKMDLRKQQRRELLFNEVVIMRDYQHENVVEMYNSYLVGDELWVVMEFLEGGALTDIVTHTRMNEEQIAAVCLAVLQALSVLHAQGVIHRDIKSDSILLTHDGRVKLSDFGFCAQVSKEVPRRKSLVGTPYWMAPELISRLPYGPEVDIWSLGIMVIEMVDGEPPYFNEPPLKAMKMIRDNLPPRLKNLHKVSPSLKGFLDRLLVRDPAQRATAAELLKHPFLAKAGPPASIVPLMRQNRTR
Chain of Phosphatidylinositol 4,5-bisphosphate 3-kinase catalytic subunit alpha isoform (Homo sapiens), P42336 [Q546K] (P42336 whole entry Q546K, the tested form may be a part, canonical isoform): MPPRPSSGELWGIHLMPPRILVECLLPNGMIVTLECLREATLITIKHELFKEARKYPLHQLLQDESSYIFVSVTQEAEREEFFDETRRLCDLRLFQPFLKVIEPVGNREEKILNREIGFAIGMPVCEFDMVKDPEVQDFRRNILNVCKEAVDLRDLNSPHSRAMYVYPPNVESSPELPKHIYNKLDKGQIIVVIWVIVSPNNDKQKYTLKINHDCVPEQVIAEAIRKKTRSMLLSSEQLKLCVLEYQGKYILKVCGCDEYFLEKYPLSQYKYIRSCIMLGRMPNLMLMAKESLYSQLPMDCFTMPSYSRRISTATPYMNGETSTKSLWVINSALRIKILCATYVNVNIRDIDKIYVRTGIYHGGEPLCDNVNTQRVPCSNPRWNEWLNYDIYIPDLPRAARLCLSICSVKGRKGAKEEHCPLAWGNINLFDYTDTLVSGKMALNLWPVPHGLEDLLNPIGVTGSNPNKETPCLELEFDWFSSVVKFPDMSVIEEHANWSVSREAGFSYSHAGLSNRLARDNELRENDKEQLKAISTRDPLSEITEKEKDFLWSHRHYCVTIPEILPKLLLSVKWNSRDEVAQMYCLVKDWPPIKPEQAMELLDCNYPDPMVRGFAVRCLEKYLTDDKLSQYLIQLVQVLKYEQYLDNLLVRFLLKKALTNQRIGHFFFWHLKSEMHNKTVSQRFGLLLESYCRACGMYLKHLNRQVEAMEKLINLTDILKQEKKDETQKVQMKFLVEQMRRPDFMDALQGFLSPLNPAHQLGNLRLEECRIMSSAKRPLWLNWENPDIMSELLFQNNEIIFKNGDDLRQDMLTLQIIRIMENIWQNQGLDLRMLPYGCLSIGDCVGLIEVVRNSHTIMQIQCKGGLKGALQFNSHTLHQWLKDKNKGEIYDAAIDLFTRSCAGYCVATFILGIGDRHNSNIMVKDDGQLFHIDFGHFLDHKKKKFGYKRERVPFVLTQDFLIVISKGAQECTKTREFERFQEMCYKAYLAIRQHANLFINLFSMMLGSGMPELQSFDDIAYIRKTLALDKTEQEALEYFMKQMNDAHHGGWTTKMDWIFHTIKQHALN
Chain of Myosin light chain kinase family member 4 (Homo sapiens) (Q86YV6 whole entry, the tested form may be a part): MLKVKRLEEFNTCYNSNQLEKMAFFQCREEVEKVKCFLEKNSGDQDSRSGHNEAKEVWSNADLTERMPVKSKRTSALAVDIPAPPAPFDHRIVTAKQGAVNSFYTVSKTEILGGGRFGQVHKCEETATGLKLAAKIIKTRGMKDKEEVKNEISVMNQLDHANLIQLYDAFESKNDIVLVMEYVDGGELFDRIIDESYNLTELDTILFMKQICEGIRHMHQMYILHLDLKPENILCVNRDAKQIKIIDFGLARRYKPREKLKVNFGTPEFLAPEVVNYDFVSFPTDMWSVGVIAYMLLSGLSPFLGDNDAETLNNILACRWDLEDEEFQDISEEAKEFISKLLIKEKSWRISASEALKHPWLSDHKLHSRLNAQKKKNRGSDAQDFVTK
Chain of Mitogen-activated protein kinase 13 (Homo sapiens) (O15264 whole entry, the tested form may be a part): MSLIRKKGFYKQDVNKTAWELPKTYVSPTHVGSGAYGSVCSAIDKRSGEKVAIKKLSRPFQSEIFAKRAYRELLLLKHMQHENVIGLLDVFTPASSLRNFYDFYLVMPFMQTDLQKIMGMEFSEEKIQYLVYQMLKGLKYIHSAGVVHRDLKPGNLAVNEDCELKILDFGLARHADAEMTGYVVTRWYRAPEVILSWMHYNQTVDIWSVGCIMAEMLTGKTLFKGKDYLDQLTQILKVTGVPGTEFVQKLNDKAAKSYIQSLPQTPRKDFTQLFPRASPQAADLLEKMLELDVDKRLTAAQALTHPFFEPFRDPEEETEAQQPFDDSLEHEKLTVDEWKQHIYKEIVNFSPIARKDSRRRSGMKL

Take `COc1cc(OC)c(Cl)c(N2Cc3cnc(Nc4ccc(F)cc4)nc3N(C3CCN(C(=O)/C=C/CN(C)C)CC3)C2=O)c1Cl`: the Activity in [1] is 100%; in [2] it was 26%; in experiment [3] it was 100%; in experiment [4], 100%; in experiment [5] it was 80%; in experiment [6], 64%. Besides, the Activity is 96% in experiment [7]; 78% in experiment [8]; 100% in experiment [9]; 85% in experiment [10]; 100% in experiment [11]; 10% in [12]. Moreover, the Activity was found to be 99% in [13]; 90% in experiment [14]; 96% in [15]; 78% in experiment [16]; 98% in experiment [17]; 96% in experiment [18]. Further, the Activity turned out to be 90% in [19], 100% in [20] and 99% in experiment [21].
